Experimental data from ChEMBL document CHEMBL4038329, “Side-Chain Modified Ergosterol and Stigmasterol Derivatives as Liver X Receptor Agonists” (J Med Chem, 2017).
The source made the active and inactive calls. The rule behind the calls is not given here.

Key:
[1] = Agonist activity at LXR in human HepG2 cells assessed as upregulation of SREBP1c mRNA levels at 10 uM after 6 hrs by qPCR analysis; format: cell-based
Procedure, shortened: (§1)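 HepG2 cells treated with ligand (10 μM). Total RNA was extracted with TRIZOL; 2 µg was reverse-transcribed (1 h, 42 °C). SREBP1c, FASN and SCD1 transcripts were measured by qPCR. Mean ± SD of three biological samples; ANOVA with Dunnett's test.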

[2] = Agonist activity at LXR in human HepG2 cells assessed as upregulation of SCD1 mRNA levels at 10 uM after 6 hrs by qPCR analysis; format: cell-based; procedure, shortened: as §1
[3] = Agonist activity at LXR in human U937 cells assessed as upregulation of FASN mRNA levels at 10 uM after 6 hrs by qPCR analysis; format: cell-based
Procedure, shortened: (§2)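 U937 cells, 3x10⁶ in 10 ml RPMI with 10% FBS, differentiated with PMA 10 ng/ml for 72 h at 37 °C, then treated with ligand (10 μM) for 6 h. Total RNA was isolated with TRIZOL; 2 µg was reverse-transcribed for 1 h at 42 °C. Transcripts were measured by qPCR. Mean ± SD of three biological samples; ANOVA with Dunnett's test.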

[4] = species: Homo sapiens; test: Agonist activity at LXR in human U937 cells assessed as upregulation of ABCA1 mRNA levels at 10 uM after 6 hrs by qPCR analysis; format: cell-based; procedure, shortened: as §2
[5] = target: T1, Oxysterols receptor LXR-beta (Homo sapiens, UniProt P55055); test: Activation of GAL4 fused human LXR beta expressed in HEK293 cells after 24 hrs by luciferase reporter gene assay; format: cell-based
T1 sequence (P55055 whole entry): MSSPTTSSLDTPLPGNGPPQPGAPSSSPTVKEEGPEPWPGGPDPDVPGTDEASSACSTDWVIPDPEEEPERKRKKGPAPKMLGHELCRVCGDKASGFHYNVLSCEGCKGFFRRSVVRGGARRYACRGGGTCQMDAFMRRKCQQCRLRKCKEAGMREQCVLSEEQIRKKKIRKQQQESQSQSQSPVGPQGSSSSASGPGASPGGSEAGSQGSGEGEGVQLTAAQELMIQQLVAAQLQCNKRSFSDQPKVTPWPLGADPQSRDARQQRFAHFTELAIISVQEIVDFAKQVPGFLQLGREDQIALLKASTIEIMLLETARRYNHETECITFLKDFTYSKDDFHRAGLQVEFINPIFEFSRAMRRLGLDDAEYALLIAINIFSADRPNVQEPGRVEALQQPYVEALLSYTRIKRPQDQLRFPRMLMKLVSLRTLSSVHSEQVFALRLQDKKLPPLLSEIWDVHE
Procedure, shortened: (§3)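 HEK293 cells (4x10⁴/well), grown in DMEM with 10% FBS at 37 °C under 5% CO₂, transiently co-transfected with pMH100X4-TK-luc, Renilla and the Gal4-LXR-α or Gal4-LXR-β plasmid. Dosing began 6 h after transfection and lasted 24 h, at 32, 16, 8, 4, 2 and 1 μM. Dual luciferase read-out. EC50 came from dose-response curves, averaged over three to five independent experiments, ± SD.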

[6] = target: T2, Oxysterols receptor LXR-alpha (Homo sapiens, UniProt Q13133); test: Activation of GAL4 fused human LXR alpha expressed in HEK293 cells after 24 hrs by luciferase reporter gene assay; format: cell-based; procedure, shortened: as §3
T2 sequence (Q13133 whole entry): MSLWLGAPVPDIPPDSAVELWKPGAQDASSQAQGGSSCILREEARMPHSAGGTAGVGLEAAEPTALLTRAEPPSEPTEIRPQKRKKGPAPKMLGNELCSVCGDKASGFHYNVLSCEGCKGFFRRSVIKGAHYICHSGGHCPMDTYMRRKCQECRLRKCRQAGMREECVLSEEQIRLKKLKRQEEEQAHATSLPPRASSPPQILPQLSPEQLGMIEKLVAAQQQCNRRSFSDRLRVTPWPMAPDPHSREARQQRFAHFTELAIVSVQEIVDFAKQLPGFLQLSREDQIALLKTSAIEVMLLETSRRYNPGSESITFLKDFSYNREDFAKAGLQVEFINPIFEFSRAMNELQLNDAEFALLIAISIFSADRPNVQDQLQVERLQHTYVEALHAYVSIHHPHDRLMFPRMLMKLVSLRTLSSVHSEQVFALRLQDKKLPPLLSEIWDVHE

[7] = Agonist activity at LXR in human U937 cells assessed as upregulation of SREBP1c mRNA levels at 10 uM after 6 hrs by qPCR analysis; format: cell-based; procedure, shortened: as §2
[8] = Agonist activity at LXR in human U937 cells assessed as upregulation of SCD1 mRNA levels at 10 uM after 6 hrs by qPCR analysis relative to control; format: cell-based; details: human, 6 h, 10 µM; procedure, shortened: as §2
[9] = Agonist activity at LXR in human HepG2 cells assessed as upregulation of FASN mRNA levels at 10 uM after 6 hrs by qPCR analysis; format: cell-based; procedure, shortened: as §1
[10] = species: Homo sapiens; test: Agonist activity at LXR in human U937 cells assessed as downregulation of LPS-induced CCL2 mRNA expression at 10 uM after 6 hrs by qPCR analysis; format: cell-based
Procedure, shortened: (§4)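 PMA-differentiated U937 cells (10 ng/ml PMA, 72 h) were given LPS 100 ng/ml together with compound (10 μM) for 6 h. CCL2 and TNFα mRNA were measured by qPCR after TRIZOL RNA extraction and reverse transcription. Three biological samples per group, mean ± SD.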

[11] = target: T3, Peroxisome proliferator-activated receptor gamma (Homo sapiens) (UniProt P37231); test: Activation of GAL4 fused human PPARgamma expressed in HEK293 cells at 10 uM after 24 hrs by luciferase reporter gene assay
T3 sequence (whole entry): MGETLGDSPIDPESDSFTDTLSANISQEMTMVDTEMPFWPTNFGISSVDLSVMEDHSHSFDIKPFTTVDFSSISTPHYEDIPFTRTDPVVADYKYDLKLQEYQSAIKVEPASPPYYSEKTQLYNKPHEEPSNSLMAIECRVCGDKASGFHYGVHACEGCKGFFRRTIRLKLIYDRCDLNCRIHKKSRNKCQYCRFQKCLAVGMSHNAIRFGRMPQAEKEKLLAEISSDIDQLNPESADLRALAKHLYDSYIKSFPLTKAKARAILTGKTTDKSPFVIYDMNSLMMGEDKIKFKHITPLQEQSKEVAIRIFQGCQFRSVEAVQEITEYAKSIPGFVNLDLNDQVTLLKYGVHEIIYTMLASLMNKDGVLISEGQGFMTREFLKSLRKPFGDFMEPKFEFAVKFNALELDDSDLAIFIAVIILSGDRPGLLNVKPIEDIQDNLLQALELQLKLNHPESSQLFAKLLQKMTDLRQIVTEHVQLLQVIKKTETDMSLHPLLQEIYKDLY

[12] = target: T4, Nuclear receptor subfamily 1 group I member 2 (Homo sapiens, UniProt O75469); test: Activation of GAL4 fused human PXR expressed in HEK293 cells at 10 uM by luciferase reporter gene assay; details: hek293, 10 µM
T4 sequence (O75469 whole entry): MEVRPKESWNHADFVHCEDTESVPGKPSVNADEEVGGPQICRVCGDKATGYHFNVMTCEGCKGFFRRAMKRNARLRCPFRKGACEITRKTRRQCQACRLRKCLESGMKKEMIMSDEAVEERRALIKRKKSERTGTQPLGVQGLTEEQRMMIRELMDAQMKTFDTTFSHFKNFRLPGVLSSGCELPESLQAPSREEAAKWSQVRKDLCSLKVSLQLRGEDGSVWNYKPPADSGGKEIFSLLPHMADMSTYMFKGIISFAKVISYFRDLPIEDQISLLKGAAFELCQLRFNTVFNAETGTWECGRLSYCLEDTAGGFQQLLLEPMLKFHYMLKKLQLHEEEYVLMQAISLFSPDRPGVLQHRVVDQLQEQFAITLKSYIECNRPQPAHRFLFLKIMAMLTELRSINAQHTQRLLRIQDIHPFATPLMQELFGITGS

[13] = test system: HEK293; test: Activation of GAL4 fused human RXR expressed in HEK293 cells at 10 uM after 24 hrs by luciferase reporter gene assay
[14] = target: T5, Bile acid receptor (Homo sapiens) (UniProt Q96RI1); test: Activation of GAL4 fused human FXR expressed in HEK293 cells at 10 uM by luciferase reporter gene assay
T5 sequence (whole entry): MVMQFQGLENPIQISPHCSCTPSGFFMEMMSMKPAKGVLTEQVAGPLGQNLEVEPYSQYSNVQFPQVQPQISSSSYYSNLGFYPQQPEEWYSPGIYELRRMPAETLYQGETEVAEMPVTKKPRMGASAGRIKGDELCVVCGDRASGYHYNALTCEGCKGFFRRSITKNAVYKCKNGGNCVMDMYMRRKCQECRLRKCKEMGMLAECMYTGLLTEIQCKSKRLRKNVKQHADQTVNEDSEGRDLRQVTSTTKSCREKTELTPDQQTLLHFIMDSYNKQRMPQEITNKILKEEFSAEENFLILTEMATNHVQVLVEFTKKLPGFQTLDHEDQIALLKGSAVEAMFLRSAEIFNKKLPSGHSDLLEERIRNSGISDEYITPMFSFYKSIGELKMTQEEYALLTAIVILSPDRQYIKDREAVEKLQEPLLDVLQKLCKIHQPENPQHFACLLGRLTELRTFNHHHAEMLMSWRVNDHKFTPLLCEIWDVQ

[15] = target: T6, Oxysterols receptor LXR-alpha (Homo sapiens) (UniProt Q13133); test: Activation of GAL4 fused human LXR alpha expressed in HEK293 cells after 24 hrs by luciferase reporter gene assay relative to 22R-HC; format: cell-based
T6 sequence (whole entry): T2 sequence (Q13133 whole entry)
Procedure, shortened: (§5)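 HEK293 cells carrying the Gal4-LXR-α or Gal4-LXR-β chimera plus the pMH100X4-TK-luc and Renilla reporters. Treatment started 6 h post-transfection and ran 24 h. Dual luciferase read-out. Efficacy is given as % of the response to 8 μM 22R-HC, ± SD, from three to five independent experiments.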

[16] = target: T7, Oxysterols receptor LXR-beta (Homo sapiens) (UniProt P55055); test: Activation of GAL4 fused human LXR beta expressed in HEK293 cells after 24 hrs by luciferase reporter gene assay relative to 22R-HC; format: cell-based; procedure, shortened: as §5
T7 sequence (whole entry): T1 sequence (P55055 whole entry)

[17] = species: Homo sapiens; test: Agonist activity at LXR in human U937 cells assessed as downregulation of LPS-induced TNFalpha mRNA expression at 10 uM after 6 hrs by qPCR analysis; format: cell-based; procedure, shortened: as §4

Activity [14]	Compound	Activity [1]	Activity [2]	Activity [3]	Activity [4]	EC50 [5]	EC50 [6]	Activity [7]	Activity [8]	Activity [9]	Activity [10]	Activity [11]	Activity [12]	Activity [13]	Efficacy [15] [%]	Efficacy [16] [%]	Activity [17]
–	CC[C@@H](C(C)C)[C@@H](O)C[C@@H](C)[C@H]1CC[C@H]2[C@@H]3CC=C4C[C@@H](O)CC[C@]4(C)[C@H]3CC[C@]12C	Not Active	Not Active	Not Active	Active	Not Active	Not Active	Not Active	Not Active	Not Active	–	–	–	–	–	–	–
–	CC(C)[C@@H](C)C[C@H](O)[C@@H](C)[C@H]1CC[C@H]2C3=CC=C4C[C@@H](O)CC[C@]4(C)[C@H]3CC[C@]12C	Not Active	Not Active	Not Active	Active	–	–	Not Active	Not Active	Not Active	Active	inactive	Active	inactive	–	–	–
–	CC(C)[C@@H](C)C[C@@H](O)[C@@H](C)[C@H]1CC[C@H]2C3=CC=C4C[C@@H](O)CC[C@]4(C)[C@H]3CC[C@]12C	Not Active	Not Active	Not Active	Active	Not Active	Not Active	Not Active	Not Active	Not Active	–	–	–	–	–	–	–
Active	CC[C@H](C[C@@H](O)[C@@H](C)[C@H]1CC[C@H]2[C@@H]3CC=C4C[C@@H](O)CC[C@]4(C)[C@H]3CC[C@]12C)C(C)C	Not Active	Not Active	Not Active	Active	–	–	Not Active	Not Active	Not Active	–	inactive	–	inactive	–	–	–
–	CC[C@H](C[C@H](O)[C@@H](C)[C@H]1CC[C@H]2[C@@H]3CC=C4C[C@@H](O)CC[C@]4(C)[C@H]3CC[C@]12C)C(C)C	Not Active	Not Active	Not Active	–	Not Active	Not Active	Not Active	Not Active	Not Active	–	–	–	–	–	–	–
–	CC(C)[C@@H](C)[C@H]1O[C@@H]1[C@@H](C)[C@H]1CC[C@H]2C3=CC=C4C[C@@H](O)CC[C@]4(C)[C@H]3CC[C@]12C	Not Active	Not Active	Not Active	–	–	–	Not Active	Not Active	Not Active	–	inactive	Active	inactive	93.2	30.4	–
–	CC(C)[C@@H](C)[C@@H](O)C[C@@H](C)[C@H]1CC[C@H]2C3=CC=C4C[C@@H](O)CC[C@]4(C)[C@H]3CC[C@]12C	Not Active	Not Active	Not Active	Active	Not Active	–	Not Active	Not Active	Not Active	Active	inactive	Active	inactive	159	–	Active
